From ChEMBL document CHEMBL1152814, “Novel cyano- and amidinobenzothiazole derivatives: synthesis, antitumor evaluation, and X-ray and quantitative structure-activity relationship (QSAR) analysis” (J Med Chem, 2009)
Calls of active or inactive are those of the source. The calls are words filed in the database; no cut-off is given here.

Tests used:
[1] = Antiproliferative activity against human WI38 cells after 72 hrs by MTT assay; assay type: cell-based; settings: WI-38, 72 h
Summary of the method: (§1)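 Monolayers in DMEM with 10% FBS, 2 mM L-glutamine, penicillin/streptomycin, 37 °C, 5% CO2. Seeded at 3 × 10³ to 6 × 10³ cells/well on day 0. Agents added the next day in five 10-fold dilutions (10^-8–10^-4 mol/L), with a DMSO solvent control (max 0.25%). MTT read at 570 nm after 72 h. Quadruplicate points, three experiments. IC50 is the concentration giving 50% growth inhibition.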

HeLa = assay: Antiproliferative activity against human HeLa cells after 72 hrs by MTT assay; assay type: functional, cell-based; summary of the method: as §1
MIA PaCa-2 = assay: Antiproliferative activity against human MIAPaCa2 cells after 72 hrs by MTT assay; assay type: functional, cell-based; settings: MIA PaCa-2, 72 h; summary of the method: as §1
SW-620 = assay: Antiproliferative activity against human SW620 cells after 72 hrs by MTT assay; assay type: functional, cell-based; settings: SW-620, 72 h; summary of the method: as §1
MCF7 = assay: Antiproliferative activity against human MCF7 cells after 72 hrs by MTT assay; assay type: functional, cell-based; settings: MCF7, 72 h; summary of the method: as §1
NCI-H460 [2] = assay: Antiproliferative activity against human H460 cells after 72 hrs by MTT assay; assay type: functional, cell-based; settings: NCI-H460, 72 h; summary of the method: as §1
NCI-H460 [3] = assay: Cell cycle arrest in human H460 cells assessed as reduction of percentage of cells in S phase at 5 to 50 uM after 24 hrs using propidium iodide staining by FACS; assay type: functional, cell-based
Summary of the method: (§2)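 H 460 cells seeded at 2 × 10⁵/well and treated after overnight incubation with 5, 10 or 50 µM for 24 or 48 h. Attached and floating cells were pooled, fixed in 70% ethanol, treated with 0.2 µg/µL RNase A (37 °C, 15 min) and stained with 50 µg/mL propidium iodide. Flow cytometry counted 20000 events, in duplicate across two independent experiments.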

NCI-H460 [4] = assay: Cell cycle arrest in human H460 cells assessed as reduction of percentage of cells in S phase at 5 to 50 uM after 48 hrs using propidium iodide staining by FACS; assay type: functional, cell-based; summary of the method: as §2
NCI-H460 [5] = assay: Cell cycle arrest in human H460 cells assessed as increase in percentage of cells in sub-G1 phase at 5 to 50 uM after 24 hrs using propidium iodide staining by FACS; assay type: functional, cell-based; summary of the method: as §2
NCI-H460 [6] = assay: Cell cycle arrest in human H460 cells assessed as increase in percentage of cells in sub-G1 phase at 5 to 50 uM after 48 hrs using propidium iodide staining by FACS; assay type: functional, cell-based; summary of the method: as §2
NCI-H460 [7] = assay: Induction of apoptosis in human H460 cells at 50 uM after 24 hrs; assay type: functional
NCI-H460 [8] = assay: Induction of apoptosis in human H460 cells assessed as complete cell death at 50 uM after 48 hrs; assay type: functional, cell-based
NCI-H460 [9] = assay: Induction of apoptosis in human H460 cells assessed as late apoptotic cells at 5 uM after 48 hrs using annexin V staining by FACS; assay type: functional
Summary of the method: (§3)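 H 460 cells seeded at 2 × 10⁵/well and exposed for 48 h (5, 10 or 50 µM) against a vehicle control. Floating and attached cells were pooled and washed in binding buffer (10 mM HEPES, 140 mM NaCl, 2.5 mM CaCl2, pH 7.4). They were stained 20 min with annexin V Alexa Fluor 488 and 1 µg/mL 7-AAD, then read by flow cytometry. Quadrants: viable, early apoptotic, late apoptotic.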

NCI-H460 [10] = assay: Induction of apoptosis in human H460 cells assessed as early apoptotic cells at 5 uM after 48 hrs using annexin V staining by FACS; assay type: functional; summary of the method: as §3
NCI-H460 [11] = assay: Induction of apoptosis in human H460 cells assessed as viable cells at 5 uM after 48 hrs using annexin V staining by FACS; assay type: functional; settings: NCI-H460, 48 h, read-out: Activity; summary of the method: as §3
NCI-H460 [12] = assay: Induction of apoptosis in human H460 cells assessed as late apoptotic cells at 10 uM after 48 hrs using annexin V staining by FACS; assay type: functional; summary of the method: as §3
NCI-H460 [13] = assay: Induction of apoptosis in human H460 cells assessed as early apoptotic cells at 10 uM after 48 hrs using annexin V staining by FACS; assay type: functional; summary of the method: as §3
NCI-H460 [14] = assay: Induction of apoptosis in human H460 cells assessed as viable cells at 10 uM after 48 hrs using annexin V staining by FACS; assay type: functional; settings: NCI-H460, 48 h, read-out: Activity; summary of the method: as §3
NCI-H460 [15] = assay: Induction of apoptosis in human H460 cells assessed as late apoptotic cells after 48 hrs using annexin V staining by FACS; assay type: functional, cell-based; summary of the method: as §3
NCI-H460 [16] = assay: Induction of apoptosis in human H460 cells assessed as early apoptotic cells after 48 hrs using annexin V staining by FACS; assay type: functional, cell-based; summary of the method: as §3
NCI-H460 [17] = assay: Induction of apoptosis in human H460 cells assessed as viable cells after 48 hrs using annexin V staining by FACS; assay type: functional, cell-based; summary of the method: as §3
HEp-2 = assay: Antiproliferative activity against human Hep2 cells after 72 hrs by MTT assay; assay type: functional, cell-based; settings: HEp-2, 72 h; summary of the method: as §1
NCI-H460 [18] = assay: Cell cycle arrest in human H460 cells assessed as induction of G1 phase delay at 50 uM after 24 hrs using propidium iodide staining by FACS; assay type: functional, cell-based; summary of the method: as §2
NCI-H460 [19] = assay: Cell cycle arrest in human H460 cells assessed as induction of G2 phase delay at 50 uM after 24 hrs using propidium iodide staining by FACS; assay type: functional, cell-based; summary of the method: as §2
NCI-H460 [20] = assay: Cell cycle arrest in human H460 cells assessed as reduction of percentage of cells in S phase at 50 uM after 24 hrs using propidium iodide staining by FACS; assay type: functional, cell-based; summary of the method: as §2
NCI-H460 [21] = assay: Cell cycle arrest in human H460 cells assessed as induction of G1 phase delay at 50 uM after 48 hrs using propidium iodide staining by FACS; assay type: functional, cell-based; summary of the method: as §2
NCI-H460 [22] = assay: Cell cycle arrest in human H460 cells assessed as induction of G2 phase delay at 50 uM after 48 hrs using propidium iodide staining by FACS; assay type: functional, cell-based; summary of the method: as §2
NCI-H460 [23] = assay: Cell cycle arrest in human H460 cells assessed as reduction of percentage of cells in S phase at 50 uM after 48 hrs using propidium iodide staining by FACS; assay type: functional, cell-based; summary of the method: as §2
NCI-H460 [24] = assay: Cell cycle arrest in human H460 cells assessed as increase in percentage of cells in G1 phase at 10 uM after 24 hrs using propidium iodide staining by FACS; assay type: functional, cell-based; summary of the method: as §2
NCI-H460 [25] = assay: Cell cycle arrest in human H460 cells assessed as increase in percentage of cells in G1 phase at 10 uM after 48 hrs using propidium iodide staining by FACS; assay type: functional, cell-based; summary of the method: as §2
NCI-H460 [26] = assay: Induction of apoptosis in human H460 cells assessed as late apoptotic cells at 50 uM after 48 hrs using annexin V staining by FACS; assay type: functional; summary of the method: as §3
NCI-H460 [27] = assay: Induction of apoptosis in human H460 cells assessed as early apoptotic cells at 50 uM after 48 hrs using annexin V staining by FACS; assay type: functional; summary of the method: as §3
NCI-H460 [28] = assay: Induction of apoptosis in human H460 cells assessed as viable cells at 50 uM after 48 hrs using annexin V staining by FACS; assay type: functional; settings: NCI-H460, 48 h, read-out: Activity; summary of the method: as §3

Structure (SMILES)	IC50 [1] [µM]	IC50 (HeLa) [µM]	IC50 (MIA PaCa-2) [µM]	IC50 (SW-620) [µM]	IC50 (MCF7) [µM]	IC50 (NCI-H460 [2]) [µM]	IC50 (HEp-2) [µM]	other results
Cc1cccc(Nc2nc3ccc(C(=N)NC(C)C)cc3s2)n1.Cl.Cl	19	4	3	9	3	3	–	Activity (NCI-H460 [3]): Active; Activity (NCI-H460 [4]): Active; Activity (NCI-H460 [5]): Active; Activity (NCI-H460 [6]): Active; Activity (NCI-H460 [7]): 40%; Activity (NCI-H460 [8]): Active; Activity (NCI-H460 [9]): 3.37%; Activity (NCI-H460 [10]): 12.24%; viability at 5 µM (NCI-H460 [11]): 83.1%; Activity (NCI-H460 [12]): 3.75%; Activity (NCI-H460 [13]): 16.43%; viability at 10 µM (NCI-H460 [14]): 77.7%; Activity (NCI-H460 [15]): Dose-dependent effect; Activity (NCI-H460 [16]): Dose-dependent effect; Activity (NCI-H460 [17]): Dose-dependent effect
Cc1cccnc1Nc1nc2ccc(C(=N)NC(C)C)cc2s1	14	5	3	5	2	2	–	–
c1cnc(Nc2nc3ccc(C4=NCCN4)cc3s2)nc1	1.7	1.4	1.8	1.7	1.7	1.6	–	–
N#Cc1ccc2nc(Nc3ccc(Cl)cn3)sc2c1	> 10	> 10	6	≥ 10	10	–	> 10	–
Cc1ccc(Nc2nc3ccc(C(=N)NC(C)C)cc3s2)nc1.Cl.Cl	31	12	14	12	8	15	–	Activity (NCI-H460 [18]): Active; Activity (NCI-H460 [19]): Active; Activity (NCI-H460 [20]): Active; Activity (NCI-H460 [21]): Active; Activity (NCI-H460 [22]): Active; Activity (NCI-H460 [23]): Active; Activity (NCI-H460 [24]): inactive; Activity (NCI-H460 [25]): inactive; Activity (NCI-H460 [3]): Active; Activity (NCI-H460 [4]): Active; Activity (NCI-H460 [26]): 2.39%; Activity (NCI-H460 [27]): 13.58%; viability at 50 µM (NCI-H460 [28]): 83.2%; Activity (NCI-H460 [15]): Dose-dependent effect; Activity (NCI-H460 [16]): Dose-dependent effect; Activity (NCI-H460 [17]): Dose-dependent effect
N#Cc1ccc(Nc2nc3ccc(C#N)cc3s2)cc1	> 10	> 10	> 10	> 10	> 10	–	> 10	–
Cc1ccnc(Nc2nc3ccc(C#N)cc3s2)c1	≥ 10	3	4	4	> 10	–	7	–
CC(C)NC(=N)c1ccc2nc(NC(=O)c3ccccc3Cl)sc2c1	61	23	45	45	16	59	–	–
CC(C)NC(=N)c1ccc(Nc2nc3ccc(C(=N)NC(C)C)cc3s2)cc1	92	18	30	18	6	16	–	–
Cc1ccnc(Nc2nc3ccc(C(=N)NC(C)C)cc3s2)c1	12.5	4	3	3	2	2	–	–
Cc1ccc(Nc2nc3ccc(C4=NCCN4)cc3s2)nc1.Cl.Cl	6	2	2	1	2	2	–	Activity (NCI-H460 [3]): Active; Activity (NCI-H460 [4]): Active; Activity (NCI-H460 [12]): 2.3%; Activity (NCI-H460 [13]): 6.98%; viability at 10 µM (NCI-H460 [14]): 89%; Activity (NCI-H460 [15]): Dose-dependent effect; Activity (NCI-H460 [16]): Dose-dependent effect; Activity (NCI-H460 [17]): Dose-dependent effect
N#Cc1ccc2nc(Nc3ncccn3)sc2c1	≥ 10	5	3	9	7	–	5	–
